Screens as filed in PubChem BioAssay.
A selection: hits, their analogues and other compounds. The true share with any hit is near 1.8%.
HTRA1 inhibitor – HTRA1 (human) protease inhibition; 340,000 compounds, 0.5% hits; Q92743; inhibition, % at 5.96 µM; recombinant HTRA1, FP-rhodamine activity-based probe, fluorescence polarization; AID 504803; in the data active = inhibition above about 36%
TCR CD3 inh – blocks the human TCR-CD3 interaction; inhibition, % at 9.4 µM; AID 651800; TAMRA-labeled TCR probe fluorescence, biochemical; 360,000 compounds, 0.37% hits; in the data active = inhibition above about 19%;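 note: recombinant mutant TCR 2C K166C tagged with TAMRA read by polarization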
ABHD4 inh – ABHD4 (mouse) inhibition, primary FP screen | Q8VD66 | purified mABHD4, FP-Rh probe fluorescence polarization | inhibition, % at 8.92 µM | 370,000 compounds, 0.54% hits | AID 720543;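 active = inhibition exceeding the mean over every tested compound plus 3 SD, cut at about 30% in these data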
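system = mouse ABHD4 enzyme, wild type | medium = HEPES pH 7.0, NaCl, Pluronic buffer | also added = FP-Rh probe | incubation = Enzyme–compound pre-incubation 45 min, then probe 60 min, both 25 °C | technique = fluorescence polarization, excitation 525 nm, emission 598 nm, BODIPY TMR filters | controls = S159A mutant high control, sample median low control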
DDE Tn6 FP inh – inhibitors of Tn6 peptide binding to human fibrin DD(E); AID 720509; P02675; 370,000 compounds, 0.21% hits; Fibrin DD(E) TRITC-Tn6 fluorescence polarization displacement; inhibition, % at 8.3 µM;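 active = inhibition above a per-campaign cutoff: mean of compounds within control limits plus 3 SD, cut at about 15% in these data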
Target sequence (P02675 whole entry, looked up): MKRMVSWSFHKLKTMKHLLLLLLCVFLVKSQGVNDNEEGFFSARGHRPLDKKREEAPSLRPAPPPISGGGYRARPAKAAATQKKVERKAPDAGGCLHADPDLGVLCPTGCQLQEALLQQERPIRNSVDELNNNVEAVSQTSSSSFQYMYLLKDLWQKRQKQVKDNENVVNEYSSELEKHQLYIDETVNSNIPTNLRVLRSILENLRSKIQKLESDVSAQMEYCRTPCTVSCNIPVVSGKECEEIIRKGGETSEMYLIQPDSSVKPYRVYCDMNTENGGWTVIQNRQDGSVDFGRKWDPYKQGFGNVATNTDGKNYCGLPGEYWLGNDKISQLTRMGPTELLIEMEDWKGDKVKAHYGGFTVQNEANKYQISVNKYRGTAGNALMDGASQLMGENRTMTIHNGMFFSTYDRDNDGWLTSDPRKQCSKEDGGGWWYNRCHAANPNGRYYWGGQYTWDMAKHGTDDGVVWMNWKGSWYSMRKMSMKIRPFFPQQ
SIAE inh – blocks human sialic acid acetylesterase; Q9HAT2; SIAE FP-Rh probe binding, fluorescence polarization; inhibition, % at 9.66 µM; 370,000 compounds, 0.69% hits;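 active = inhibition above a cutoff: mean of compounds within the control limits plus 3 SD of those, cut at about 17% in these data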
Tn7 DDE FP – DD(E)-Tn7 binding inhibition, primary FP screen | P02675 | FP displacement of FITC-Tn7 peptide from fibrin DD(E); 0% = median of compound wells per plate | inhibition, % at 8.3 µM | 370,000 compounds, 0.13% hits | AID 720508;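 active = inhibition above the mean of compounds falling within the control limits plus 3 SD of them, cut at about 14% in these data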
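Also added: labelled Tn7 tracer, 0.1 µM; Assay system: human fibrin DD(E) protein; Amount: 2 µM fibrin DD(E); Schedule: 10 min compound pre-incubation, 3 h probe incubation at room temperature; Repeats: one replicate per compound; Read-out basis: percent inhibition; Measured by: fluorescence polarization of the labelled Tn7 tracer.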
SIAE inh conf – human SIAE inhibition, confirmation; shares compounds with SIAE inh; SIAE FP-Rh activity-based probe, fluorescence polarization; inhibition, % at 9.66 µM; 2,300 compounds, 13% hits; AID 1117263;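 active = mean inhibition of the replicates above the hit cutoff set in the primary screen, cut at about 17% in these data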;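 note: inhibitors lower polarization as more probe stays unbound to SIAE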
Each line names hits and unclear results; the compound was inactive in the other large screens (follow-up assays come after a bar, where shown).

CC(Oc1ccccc1F)c1nnc(SCC(=O)NCc2ccc3c(c2)OCO3)o1 (stereo not drawn)	none
Cc1c(CC(=O)O)c(=O)oc2cc(OCc3nn[nH]n3)ccc12	SIAE inh 18.0 | SIAE inh conf inactive
O=S(=O)(Nc1nccs1)c1ccc(Cl)cc1	SIAE inh 19 | SIAE inh conf inactive
CCCCNC(=O)C[C@H]1C[C@@]2(C(=O)OC)C(=C[C@H](C3CCCC3)O[C@@H]2C)N(CCC2=CCCCC2)C1=O	none (no result: HTRA1 inhibitor, TCR CD3 inh)
C=CCSc1nnc(NC(=O)CCNC(=O)c2ccco2)s1	none
CCNc1oc(/C=C/c2ccc(OCC)cc2)nc1C#N	none
CC(Sc1ncnc2ccccc12)C(=O)Nc1ccc2c(c1)OCCO2 (stereo not drawn)	SIAE inh 24 | SIAE inh conf inactive
Cc1cc2oc(C(=O)N3CCN(CCc4ccccn4)CC3)c(C)c2cc1C	SIAE inh 23.9 | SIAE inh conf inactive
N#CCC(=O)Nc1ccc(C(=O)OCC(=O)Nc2cccc3ccccc23)cc1	none
Cc1c(O)ccc(/C(Cc2ccc3ccccc3n2)=N\O)c1O	SIAE inh 51.9 | SIAE inh conf 42.2
Cc1ccc(NCc2ccccc2OCc2ccccc2F)cc1	none
O=[N+]([O-])c1ccc(O)c(C=Nc2ccc3c(c2)OCO3)c1	none
CN(C)Cc1c(O)ccc2occ(C(=O)c3ccc(F)cc3)c12	SIAE inh 22 | SIAE inh conf inactive
Cc1ccc(CNC(=O)[C@H]2O[C@@H](n3ccc(N)nc3=O)[C@H](O)[C@@H]2O)o1	SIAE inh 25.3 (no result: HTRA1 inhibitor) | SIAE inh conf 19.1
COc1ccccc1CNC(=O)COC(=O)c1cc(C)nc2ccccc12	none
CCOC(=O)C1CCN(C(=O)CCC(=O)NNc2nc3ccccc3c3nc(C)nn23)CC1	none
CC(C)Cc1nnc(NC(=O)CCNC(=O)c2ccco2)s1	SIAE inh 29 | SIAE inh conf inactive
CC(=O)N1CCC2(CC1)C/C(=N\NC(=S)Nc1ccc(C)cc1)c1cc(O)ccc1O2	SIAE inh 26.5 | SIAE inh conf inactive
Cc1ccc(CNC(=O)[C@H]2O[C@@H](n3cnc4c(N)ncnc43)[C@H](O)[C@@H]2O)o1	SIAE inh 17.3 (no result: HTRA1 inhibitor) | SIAE inh conf 20.3
CN1CCN(c2nc(-c3ccccc3)nc(-c3ccc(F)cc3)c2C#N)CC1	none
Cc1nnc(N(C)C(=O)c2ccccn2)s1	SIAE inh 31.8 | SIAE inh conf inactive
Oc1ccc(/C=N/Nc2ccc3ccccc3c2)c(O)c1	SIAE inh 21.5 | SIAE inh conf inactive
CC(C)OC(=O)c1cc2c(ccn2C)n1CC(=O)N(Cc1ccccc1)c1ccccc1	SIAE inh 19.0 | SIAE inh conf inactive
COc1cc(/C=N/N=C2/NC(=O)C(c3ccccc3)S2)ccc1O (stereo not drawn)	SIAE inh 19 | SIAE inh conf inactive
COc1ccc(C(=O)Oc2c(CN3CCOCC3)cc(Cl)c3cccnc23)cc1OC	none (no result: HTRA1 inhibitor)
Cc1ccc(C(=O)Nc2cccc(C(=O)N3CCOCC3)c2)cc1	SIAE inh 26 | SIAE inh conf inactive
CC(=O)c1cccc(N(C(=O)Cn2nnc3ccccc32)C(C(=O)NC2CCCCC2)c2cn(C)nc2C)c1 (stereo not drawn)	none
CCOc1ccc(S(=O)(=O)NCCC(=O)OCN2C(=O)c3ccccc3C2=O)cc1	SIAE inh 18 | SIAE inh conf inactive
Cc1cccc(N=C2NC(=O)/C(=C/C=C/c3ccco3)S2)c1	none
O=C(CSc1nc2ccc(Nc3nc(N4CCOCC4)nc(N4CCOCC4)n3)cc2s1)Nc1ccccc1Cl	none
O=C(CSc1ccc(-c2cccnc2)nn1)N1CCCCCC1	SIAE inh 27.4 | SIAE inh conf inactive
O=C(N/N=C/c1c[nH]c2ccccc12)c1ccccc1Cl	none
CCn1c(SCC(=O)Nc2ccccc2-c2ccccc2)nnc1-c1cnccn1	none (no result: HTRA1 inhibitor, TCR CD3 inh)
COc1ccc(CC(=O)Nc2ccc(F)c(Cl)c2)cc1S(=O)(=O)N1CCOCC1	none
CC(C)CC(=O)Nc1nnc(-c2ccco2)s1	SIAE inh 18 | SIAE inh conf inactive
COc1cccc(/C=N/NC(=O)C[n+]2ccccc2)c1O	none
CN(Cc1cnn(-c2ccc(F)cc2)c1)C(=O)[C@H]1O[C@@H](n2ccc(=O)[nH]c2=O)[C@H](O)[C@@H]1O	none (no result: HTRA1 inhibitor)
COc1cc(OC)c(OC)cc1/C=N/NC(=O)C[n+]1ccccc1	SIAE inh 49 | SIAE inh conf inactive
O=C(O)c1ccc(Nc2cccc(F)c2)c([N+](=O)[O-])c1	SIAE inh 20.4 | SIAE inh conf inactive
CC(C)C[C@H](NC(=O)c1nc[nH]c1C(=O)N[C@@H](CCCCNC(=O)OC(C)(C)C)C(=O)OC(C)(C)C)C(=O)OCc1ccccc1	none
Oc1nc(Nc2cccc(Cl)c2)sc1/C=C1\C=Nc2ccccc21	SIAE inh 25.7 | SIAE inh conf inactive
O=S(=O)(c1ccccc1Cl)N1CCC(O)(c2cccnc2)CC1	SIAE inh 19.8 | SIAE inh conf inactive
C[C@H](CO)N1C[C@H](C)[C@H](CN(C)Cc2ccncc2)Oc2cc(-c3ccccc3F)ccc2S1(=O)=O	none
Cc1[nH]c2ccccc2c1/C=N/Nc1nc(Nc2ccccc2)nc(N2CCOCC2)n1	SIAE inh 31.8 | SIAE inh conf inactive
O=C(Oc1ccc(C(=S)N2CCOCC2)cc1Cl)c1ccccc1F	none
O=C(CSc1nnc(-c2ccc(F)cc2)o1)N1CCCC1	SIAE inh 20.7 | SIAE inh conf inactive
O=C(c1cc2ccccc2o1)N1CCCCCC1	none
COc1ccc2nc(NNC(=O)c3cc(=O)c4ccccc4o3)sc2c1	none
Cc1ccc2nc(CN(C)C(=O)[C@@H](Cc3ccccc3)NC(=O)[C@H]3O[C@@H](n4cnc(C(N)=O)n4)[C@H](O)[C@@H]3O)[nH]c2c1	SIAE inh 68.0 (no result: HTRA1 inhibitor) | SIAE inh conf 74.4
Cn1ccc2c(N3CCCC3)cc3c(c21)C1CCC3O1 (stereo not drawn)	SIAE inh 20 (no result: HTRA1 inhibitor) | SIAE inh conf inactive
COc1ccc(N2CCN(C(=O)C(=O)c3cc(OC)c(OC)c(OC)c3)CC2)cc1	none (no result: HTRA1 inhibitor)
COC(=O)[C@]12C=CCN1[C@H](c1ccc(Cl)cc1)c1c(c3ccccc3n1S(=O)(=O)c1ccc(C)cc1)C2	none (no result: HTRA1 inhibitor, TCR CD3 inh)
COc1cccc(C(NC(C)=O)c2nc(-c3ccc4ccccc4c3)cs2)c1 (stereo not drawn)	none (no result: HTRA1 inhibitor)
